PP1 counter = blocks human PP1-alpha phosphatase, a PP5 counter-screen | purified PP1alpha, OMFP fluorescence | AID 2235 | inhibition, % at 6.7 µM | 320,000 compounds, 0.9% hits | P62136;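 active means inhibition above the mean inhibition of all tested compounds plus 3 SD, computed separately for each screening campaign, cut at about 15% in these data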
Fh CTSL1 inh = blocks F. hepatica cathepsin L1 in PFM18AAP counter-screen; recombinant F. hepatica cathepsin L1, Z-Leu-Arg-MCA fluorescence; inhibition, % at 5.96 µM; 300,000 compounds, 0.49% hits; AID 1906;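 active means inhibition above the mean of all tested compounds plus 3 SD, set per screening campaign, cut at about 17% in these data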;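 further: 0% = plate median of test compound wells and 100% = 1 µM Z-Phe-Ala-diazomethylketone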
UCH37 DUB inh = blocks the human deubiquitinase UCH37 | Q9Y5K5 | purified proteasome/UCH37, Ub-AMC cleavage fluorescence | inhibition, % (test concentration not listed) | 330,000 compounds, 0.33% hits;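 active means mean inhibition over replicate wells above about 20%, limit read from the data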;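 further: 0% = compound-free wells with enzyme and 100% = wells lacking proteasome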
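Schedule: 30 min plus 25 min, room temperature / Material: human UCH37 within purified proteasomes / Technique: AMC fluorescence intensity at 355/460 nm / Buffer or medium: pH 7.4 Tris-HCl (50 mM) with ovalbumin, ATP-MgCl2, DTT / Controls: wells without proteasome as full block, compound-free enzyme plus substrate as uninhibited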
UBC13 polyUb = blocks human UBC13 polyubiquitin chain formation; 330,000 compounds, 0.47% hits; P61088; inhibition, % at 20 µM; TR-FRET; in the data active means inhibition above about 45%, passing the limit was not always enough; inconclusive means no clear call, values can overlap the other calls
PREPL inh = inhibitors of human prolyl oligopeptidase-like enzyme PREPL | inhibition, % at 5.96 µM | Q4J6C6 | recombinant PREPL, fluorescence polarization activity-based probe | 320,000 compounds, 0.68% hits;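 further: 0% = enzyme with DMSO and 100% = wells lacking enzyme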
Target sequence (Q4J6C6 whole entry, looked up): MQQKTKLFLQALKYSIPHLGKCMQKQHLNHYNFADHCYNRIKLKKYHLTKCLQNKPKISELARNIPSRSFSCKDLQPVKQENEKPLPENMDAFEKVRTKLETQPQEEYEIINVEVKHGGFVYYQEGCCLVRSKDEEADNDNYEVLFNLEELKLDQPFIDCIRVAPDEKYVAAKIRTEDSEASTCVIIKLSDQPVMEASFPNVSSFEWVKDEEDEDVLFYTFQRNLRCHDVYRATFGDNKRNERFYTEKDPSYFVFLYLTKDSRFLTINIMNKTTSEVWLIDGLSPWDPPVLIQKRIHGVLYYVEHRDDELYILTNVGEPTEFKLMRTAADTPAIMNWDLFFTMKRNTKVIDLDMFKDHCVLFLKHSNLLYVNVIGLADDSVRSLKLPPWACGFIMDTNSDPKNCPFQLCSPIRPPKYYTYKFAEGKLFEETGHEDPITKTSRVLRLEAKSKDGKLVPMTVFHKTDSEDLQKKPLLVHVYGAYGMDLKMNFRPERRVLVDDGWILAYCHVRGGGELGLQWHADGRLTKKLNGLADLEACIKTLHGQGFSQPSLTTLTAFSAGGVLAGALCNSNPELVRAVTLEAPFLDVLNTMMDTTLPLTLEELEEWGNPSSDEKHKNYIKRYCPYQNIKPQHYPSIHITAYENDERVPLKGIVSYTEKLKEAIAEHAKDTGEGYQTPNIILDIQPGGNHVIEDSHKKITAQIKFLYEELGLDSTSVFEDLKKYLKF
PP5 inh = inhibitors of human protein phosphatase 5 (PP5); P53041; AID 1987; 320,000 compounds, 0.18% hits; purified PP5c, OMFP substrate fluorescence; inhibition, % at 6.7 µM;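 active means inhibition above the campaign's mean inhibition across all tested compounds plus 3 SD, cut at about 9.5% in these data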;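 further: 0% = DMSO only and 100% = 100 µM cantharidin control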
PREPL inh cf = human PREPL inhibition, confirmation; shares compounds with PREPL inh; recombinant PREPL, fluorescence polarization activity probe; inhibition, % at 5.96 µM; 2,000 compounds, 67% hits; AID 2803;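 further: 0% = protein with DMSO and 100% = wells lacking protein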
Casp3 UBC13 ctr = counter-screen for UBC13 inhibitors: human caspase-3 inhibition; shares compounds with UBC13 polyUb; Recombinant caspase-3, Caspase-Glo 3/7 luminescence, 60 min; inhibition, % at 20 µM; 1,400 compounds, 4% hits;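 active means mean inhibition across replicates above about 26%, limit read from the data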;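 further: plate controls were DMSO with caspase-3 for no effect and DMSO wells lacking enzyme for full effect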
UBC13 confirm = confirmation of human UBC13 polyubiquitin inhibitors; 1,400 compounds, 68% hits; inhibition, % at 10 µM; shares compounds with UBC13 polyUb; UBC13 polyubiquitination, TR-FRET, biochemical; in the data active means inhibition above about 45%; inconclusive means no clear call, values can overlap the other calls
UCH37 reconfirm = UCH37 Ub-AMC cleavage inhibition, confirmed. shares compounds with UCH37 DUB inh. Proteasome-bound UCH37, Ub-AMC cleavage fluorescence. inhibition, % at 20 µM. 480 compounds, 27% hits. AID 624100;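 active means average inhibition over replicates above about 50%, so the earlier screening hit is confirmed, limit read from the data; inactive means the rest, counted as false positives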;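 further: based on cleavage rate fitted by regression over a 30 min kinetic read; 0% = proteasome plus Ub-AMC and 100% = Ub-AMC without proteasome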
* marks the source's active call; other numbers are inactive results; ? = inconclusive; nt = not tested or not shown; ! = repeats disagree. Sampled rows, rich in hits. Any-hit rate of the full collection: about 2.3%. Unless noted, no stated cut-off is given here; in the data, active means inhibition above about 43%; inactive means the rest.

SMILES	PP1 counter	Fh CTSL1 inh	UCH37 DUB inh	UBC13 polyUb	PREPL inh	PP5 inh	Casp3 UBC13 ctr	UBC13 confirm	others
CC[C@@H](C)[C@@H]1CN([C@@H](CN2CCC[C@H]2CN2C(N)=NC[C@@H]2Cc2ccccc2)C(C)C)C(=N)N1CCCC1CCCC1	nt	nt	1	72*	56*	nt	-3	76*	PREPL inh cf=50*
O=C(NN=Cc1ccc(OCC(=O)N2CCCC2)cc1)C(=O)Nc1ccccc1F	nt	nt	5	nt	nt	nt	nt	nt
O=C(NC1(C(F)(F)F)N=C2SCCN2C1=O)c1cccnc1 (stereo not drawn)	0	-2	0	48*	-11	1	-3	-8
Nc1nnnn1N=Cc1ccc(Br)cc1	nt	nt	2	nt	nt	nt	nt	nt
CN1CCN(C(=O)c2cccc(-c3cc(O)c4ncccc4c3)c2)CC1	nt	nt	4	17	24	nt	nt	nt
COc1cc(OC)c([N+](=O)[O-])cc1C=NNC(=O)c1ccncc1	nt	nt	44*	nt	nt	nt	nt	nt	UCH37 reconfirm=15
C#CCOCCOCCOCCNc1nc(N2CCN(C(=O)[C@H](CCCCN)n3cc([C@@H](N)C(C)CC)nn3)CC2)nc(N2CCN(C(=O)[C@H](Cc3cc4ccccc4[nH]3)n3cc([C@@H](N)CC(C)C)nn3)CC2)n1 (stereo partly drawn)	13	6	2	100*	58*	1	-2	116*	PREPL inh cf=58*
O=C(NN=Cc1ccc(F)cc1)c1ccc(Cn2cc(Br)c([N+](=O)[O-])n2)o1	nt	nt	6	nt	nt	nt	nt	nt
COC(=O)c1ccc(C=NOCC(=O)NC2CCCC(C)C2C)cc1 (stereo not drawn)	nt	nt	5	nt	nt	nt	nt	nt
Cc1ccc(N(C(=O)c2snc(C(N)=O)c2N)C(C(=O)NC2CCCC2)c2ccc(C)o2)cc1 (stereo not drawn)	8	2	-57	64*	3	6	-1	71*
CC(=O)n1cc([C@H]2C=C(C(=O)Nc3ccccc3)O[C@@H](OCc3ccc(CO)cc3)C2)c2ccccc21	2	4	6	64*	5	0	7	58*
CC1CC(C)(C)CC2(C1)NC(=O)N(CC(=O)Nc1ccc3[nH]c(=O)[nH]c3c1)C2=O (stereo not drawn)	-1	nt	2	77*	49*	3	-3	5	PREPL inh cf=38
O=C(C[n+]1ccc(CCSc2ccc(F)cc2)cc1)c1ccccc1	1	-4	5	72*	53*	1	0	124*	PREPL inh cf=44*
CCOC(=O)Oc1ccc2c(=O)c(Oc3cc(C)cc(C)c3)coc2c1	5	1	-21	-10	38	1	nt	nt
CC(=O)NCC(C)=NNc1ccc([N+](=O)[O-])cc1	nt	nt	5	nt	nt	nt	nt	nt
Cc1[nH]n(-c2ccccc2)c(=O)c1C(C[N+](=O)[O-])c1ccccc1Cl (stereo not drawn)	-2	-5	30*	-34	3	5	nt	nt	UCH37 reconfirm=1
COc1ccccc1C(=O)Nc1ccc2nc(SCC(=O)N(C)C)sc2c1	4	2	2	5	15	3	nt	nt
COc1cccc(C2/C(=C(/O)c3ccccc3)C(=O)C(=O)N2Cc2ccco2)c1 (stereo not drawn)	1	0	10	-12	-2	-1	nt	nt
CC(C)C[C@@H]1CN=C(N)N1C[C@@H]1CCCN1C[C@H](C)N1C[C@@H](Cc2ccccc2)N(CCc2ccc(Cl)c(Cl)c2)C1=N	nt	nt	-2	76*	45*	nt	3	71*	PREPL inh cf=38
Cn1nc(-c2ccccn2)nc2c(=O)n(C)c(=O)nc1-2	41*	114*	97*	-64	59*	17*	nt	nt	PREPL inh cf=52*;UCH37 reconfirm=100*
CCCCOc1ccc(C=NNC(=O)C2CCCNC2=O)cc1 (stereo not drawn)	nt	nt	4	nt	nt	nt	nt	nt
Clc1ccc(Nc2nc(-c3ccncc3)cs2)cc1	6	2	49*	-2	11	1	nt	nt	UCH37 reconfirm=27
CC(C)(C)OC(=O)[C@H](Cc1ccccc1)NC(=O)c1nc[nH]c1C(=O)NCc1ccccc1	4	2	1	-15	-1	6	nt	nt
C(C#CCCCCCCCCC[n+]1ccccc1)#CCCCCCCCCC[n+]1ccccc1	12	-11	34*	nt	28	0	nt	nt	UCH37 reconfirm=69*
Cc1cc(C)n(-c2nc(NC(C)C)nc(NC(C)C)n2)n1	3	-1	3	0	-9	0	nt	nt
SMILES	PP1 counter	Fh CTSL1 inh	UCH37 DUB inh	UBC13 polyUb	PREPL inh	PP5 inh	Casp3 UBC13 ctr	UBC13 confirm	others
Cc1ccc(-c2c(C(=O)NN=Cc3ccc(OC(C)C)cc3)nnn2-c2nonc2N)cc1	nt	nt	-45	nt	nt	nt	nt	nt
CCC1CCCCN1c1ccc([N+](=O)[O-])cc1C=NNC(=O)Cn1c2ccccc2c(=O)c2ccccc21 (stereo not drawn)	nt	nt	-11	nt	nt	nt	nt	nt
CCc1nnc(NS(=O)(=O)c2ccc(NC(=O)c3cccc([N+](=O)[O-])c3)cc2)s1	-1	-3	5	-7	13	2	nt	nt
CC(C)C[C@@H]1CN=C(N)N1C[C@@H]1CCCN1C[C@H](C)N1C[C@@H](Cc2ccccc2)N(CCCC2CCCC2)C1=N	nt	nt	nt	61*	52*	nt	-5	64*	PREPL inh cf=43
Oc1ccc(N=Nc2ccccc2-c2nn[nH]n2)c(O)c1	-1	3	27*	-99	51*	2	nt	nt	PREPL inh cf=53*;UCH37 reconfirm=26
CCc1cc[n+](C2=C([O-])c3ccccc3C(=O)/C2=N\S(=O)(=O)c2cccs2)cc1	0	20*	57*	-105	38	3	nt	nt	UCH37 reconfirm=62*
COc1ccc(C=Nn2c(SC)nnc(C(C)(C)C)c2=O)c(OC)c1	nt	nt	-3	nt	nt	nt	nt	nt
CN(C)CCNc1oc(COc2ccc(Cl)cc2Cl)nc1C#N	-5	7	-3	91*	23	2	-2	98*
CC(/C=C/c1ccc2c(c1)OCO2)=NNC(=O)CNc1ccc(C)cc1	nt	nt	2	nt	nt	nt	nt	nt
Cc1ccc(Nc2nc(NCCO)c3ccccc3n2)cc1C	1	-1	nt	52*	56*	0	2	82*	PREPL inh cf=50*
C#CCOCCOCCOCCNc1nc(N2CCN(C(=O)CCCCCCCCCCNC(=O)Cn3cc(C[C@@H](C)O)nn3)CC2)nc(N2CCN(C(=O)CCCCCCCCCCNC(=O)[C@H](CCCN=C(N)N)n3cc(C[C@@H](C)CC)nn3)CC2)n1	11	3	4	124*	48*	5	3	119*	PREPL inh cf=42
NC(=O)NN=Cc1cn(-c2ccccc2)nc1-c1ccccc1	nt	nt	2	nt	nt	nt	nt	nt
CCC(CNc1cc(OC)cc2cccnc12)NC1CCCCC1 (stereo not drawn)	6	86*	37*	nt	54*	8	nt	nt	PREPL inh cf=44*;UCH37 reconfirm=54*
COc1cc(C=NNc2ccccn2)ccc1OCC(C)C	nt	nt	-2	nt	nt	nt	nt	nt
Cc1ccc(Cc2c(C)nc3nc(SCC(=O)NCCCN4CCCCCC4)nn3c2C)cc1	6	-5	nt	103*	53*	0	8	101*	PREPL inh cf=42
Nc1ccc2nc(-c3cccc(-c4nc5ccc(N)cc5[nH]4)n3)[nH]c2c1	14	9	8	100*	56*	4	1	114*	PREPL inh cf=38
